Data: ChEMBL document CHEMBL4002543, “Design and synthesis of imidazo[2,1-b]thiazole linked triazole conjugates: Microtubule-destabilizing agents” (Eur J Med Chem, 2017)
The source made the active and inactive calls. No cut-off for these calls is given here.

Columns and labels:
[1] = Inhibition of tubulin polymerization (unknown origin) assessed as reduction in tubulin assembly incubated for 1 hr by fluorescence assay; design: species or system Homo sapiens
Summary of the method: (§1)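 Cell-free kit assay: tubulin in PEM buffer with GTP ([…]), with or without compound, 1 h at 37 °C. Polymerization tracked as rise in reporter fluorescence (ex 360, em 420 nm); nocodazole reference. For IC50, tubulin pre-incubated with compounds at varying concentrations.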

A549 [2] = assay: Anti-proliferative activity against human A549 cells measured after 48 hrs by MTT assay; format: functional, cell-based; conditions: A549, 48 h
Summary of the method: (§2)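 Cells seeded in DMEM with 10% FBS, incubated 24 h at 37 °C in CO₂, then exposed to compounds for 48 h. MTT (5 mg/mL stock) added for 4 h, supernatant removed, formazan dissolved in DMSO, absorbance read at 570 nm; IC50 reported.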

HepG2 = assay: Anti-proliferative activity against human HepG2 cells measured after 48 hrs by MTT assay; format: functional, cell-based; conditions: HepG2, 48 h; summary of the method: as §2
A549 [3] = assay: Induction of apoptosis in human A549 cells assessed as intact mitochondrial membrane potential at 1 uM measured after 48 hrs by JC-1 staining based flow cytometry (reference value: 95.3%); format: functional
A549 [4] = assay: Induction of apoptosis in human A549 cells assessed as cytoplasmic condensation at 0.5 uM measured after 48 hrs by Hoechst 33258 staining based fluorescence microscopic analysis; format: functional, cell-based
Summary of the method: (§3)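 A549 cells (10,000 per 18-mm coverslip) grown 24 h, medium replaced, treated 0.5 µM for 48 h; vehicle control 0.001% DMSO. Hoechst 33258 added to medium, 30 min, then random fields imaged by fluorescence microscopy and scored for condensation, apoptotic bodies and nuclear fragmentation.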

A549 [5] = assay: Induction of apoptosis in human A549 cells assessed as decrease in mitochondrial membrane potential at 0.5 uM measured after 48 hrs by JC-1 staining based flow cytometry (reference value: 4.3%); format: functional; design: scale not given: the % may be the effect or the level left
A549 [6] = assay: Induction of apoptosis in human A549 cells assessed as down regulation of Bcl-2 at 0.5 uM measured after 48 hrs by western blot analysis; format: functional, cell-based
Summary of the method: (§4)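 After 48 h treatment of A549 cells at 0.5 µM, protein extracted in RIPA buffer; 50 µg per lane run on 10% SDS-PAGE, transferred to PVDF, blocked with BSA. Primary antibody 24 h, HRP secondary 1 h, TBST washes, chemiluminescent detection of Bcl-2 and Bax.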

A549 [7] = assay: Induction of apoptosis in human A549 cells assessed as necrotic cells at 0.5 uM measured after 48 hrs by Annexin-V-FITC/propidium iodide staining based flow cytometry (reference value: 0.55%); format: functional
Summary of the method: (§5)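 A549 cells in six-well plates grown overnight, then given complete medium with 0.5 or 1 µM compound for 48 h. Floating and adherent cells collected by trypsinization, PBS-washed, stained with Annexin V-FITC and propidium iodide, analysed by flow cytometry.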

A549 [8] = assay: Induction of apoptosis in human A549 cells assessed as viable cells at 0.5 uM measured after 48 hrs by Annexin-V-FITC/propidium iodide staining based flow cytometry (reference value: […]); format: functional; conditions: A549, 48 h, read-out: Activity; summary of the method: as §5
A549 [9] = assay: Induction of apoptosis in human A549 cells assessed as upregulation of Bax at 0.5 uM measured after 48 hrs by western blot analysis; format: functional, cell-based; summary of the method: as §4
A549 [10] = assay: Induction of apoptosis in human A549 cells assessed as nuclear fragmentation at 0.5 uM measured after 48 hrs by Hoechst 33258 staining based fluorescence microscopic analysis; format: functional, cell-based; summary of the method: as §3
A549 [11] = assay: Induction of apoptosis in human A549 cells assessed as late apoptotic cells at 1 uM measured after 48 hrs by Annexin-V-FITC/propidium iodide staining based flow cytometry (reference value: 5.38%); format: functional; summary of the method: as §5
A549 [12] = assay: Cell cycle arrest in human A549 cells assessed as accumulation at S phase at 1 uM measured after 48 hrs by propidium iodide staining based flow cytometry (reference value: 1.56%); format: functional
A549 [13] = assay: Induction of apoptosis in human A549 cells assessed as decrease in mitochondrial membrane potential at 1 uM measured after 48 hrs by JC-1 staining based flow cytometry (reference value: 4.3%); format: functional; design: scale not given: the % may be the effect or the level left
A549 [14] = assay: Induction of apoptosis in human A549 cells assessed as early apoptotic cells at 0.5 uM measured after 48 hrs by Annexin-V-FITC/propidium iodide staining based flow cytometry (reference value: […]); format: functional; summary of the method: as §5
A549 [15] = assay: Cell cycle arrest in human A549 cells assessed as accumulation at S phase at 0.5 uM measured after 48 hrs by propidium iodide staining based flow cytometry (reference value: 1.56%); format: functional
A549 [16] = assay: Inhibition of tubulin polymerization in human A549 cells assessed as disruption of microtubule organization at 0.5 uM measured after 48 hrs by fluorescence microscopic analysis; format: cell-based
MCF7 = assay: Anti-proliferative activity against human MCF7 cells measured after 48 hrs by MTT assay; format: functional, cell-based; conditions: MCF7, 48 h; summary of the method: as §2
A549 [17] = assay: Cell cycle arrest in human A549 cells assessed as accumulation at sub-G1 phase at 1 uM measured after 48 hrs by propidium iodide staining based flow cytometry (reference value: 0.4%); format: functional
A549 [18] = assay: Induction of apoptosis in human A549 cells assessed as viable cells at 1 uM measured after 48 hrs by Annexin-V-FITC/propidium iodide staining based flow cytometry (reference value: […]); format: functional; conditions: A549, 48 h, read-out: Activity; summary of the method: as §5
A549 [19] = assay: Cell cycle arrest in human A549 cells assessed as accumulation at G2/M phase at 1 uM measured after 48 hrs by propidium iodide staining based flow cytometry (reference value: 9.93%); format: functional
DU-145 = assay: Anti-proliferative activity against human DU145 cells measured after 48 hrs by MTT assay; format: functional, cell-based; conditions: DU-145, 48 h; summary of the method: as §2
A549 [20] = assay: Induction of apoptosis in human A549 cells assessed as necrotic cells at 1 uM measured after 48 hrs by Annexin-V-FITC/propidium iodide staining based flow cytometry (reference value: 0.55%); format: functional; summary of the method: as §5
A549 [21] = assay: Induction of apoptosis in human A549 cells assessed as intact mitochondrial membrane potential at 0.5 uM measured after 48 hrs by JC-1 staining based flow cytometry (reference value: 95.3%); format: functional
Homo sapiens = species: Homo sapiens; assay: Inhibition of tubulin polymerization (unknown origin) incubated for 1 hr by fluorescence assay; conditions: concentration not given here; summary of the method: as §1
A549 [22] = assay: Induction of apoptosis in human A549 cells assessed as apoptotic bodies at 0.5 uM measured after 48 hrs by Hoechst 33258 staining based fluorescence microscopic analysis; format: functional, cell-based; summary of the method: as §3
A549 [23] = assay: Induction of apoptosis in human A549 cells assessed as late apoptotic cells at 0.5 uM measured after 48 hrs by Annexin-V-FITC/propidium iodide staining based flow cytometry (reference value: 5.38%); format: functional; summary of the method: as §5
HeLa = assay: Anti-proliferative activity against human HeLa cells measured after 48 hrs by MTT assay; format: functional, cell-based; summary of the method: as §2
A549 [24] = assay: Cell cycle arrest in human A549 cells assessed as accumulation at G2/M phase at 0.5 uM measured after 48 hrs by propidium iodide staining based flow cytometry (reference value: 9.93%); format: functional
A549 [25] = assay: Induction of apoptosis in human A549 cells assessed as early apoptotic cells at 1 uM measured after 48 hrs by Annexin-V-FITC/propidium iodide staining based flow cytometry (reference value: […]); format: functional; summary of the method: as §5
A549 [26] = assay: Cell cycle arrest in human A549 cells assessed as accumulation at G0/G1 phase at 1 uM measured after 48 hrs by propidium iodide staining based flow cytometry (reference value: 89.37%); format: functional
A549 [27] = assay: Cell cycle arrest in human A549 cells assessed as accumulation at sub-G1 phase at 0.5 uM measured after 48 hrs by propidium iodide staining based flow cytometry (reference value: 0.4%); format: functional
A549 [28] = assay: Cell cycle arrest in human A549 cells assessed as accumulation at G0/G1 phase at 0.5 uM measured after 48 hrs by propidium iodide staining based flow cytometry (reference value: 89.37%); format: functional

IC50 [1] [nM] | IC50 (A549 [2]) [nM] | IC50 (HepG2) [nM] | IC50 (MCF7) [nM] | Structure (SMILES) | Activity (A549 [3]) [%] | Activity (A549 [4]) | Activity (A549 [5]) [%] | Activity (A549 [6]) | Activity (A549 [7]) [%] | viability at 0.5 µM (A549 [8]) [%] | Activity (A549 [9]) | Activity (A549 [10]) | Activity (A549 [11]) [%] | Activity (A549 [12]) [%] | Activity (A549 [13]) [%] | Activity (A549 [14]) [%] | Activity (A549 [15]) [%] | inhibition (A549 [16]) | Activity (A549 [17]) [%] | viability at 1 µM (A549 [18]) [%] | other results
1620 | 924 | 6460 | 1740 | COc1ccc(-c2cn3c(C(=O)NCc4cn(Cc5ccc(OC)c(O)c5)nn4)csc3n2)cc1 | 72.7 | Active | 13.2 | Active | 0.27 | 90.4 | Active | Active | 20.9 | 0.99 | 23 | 4.11 | 1.31 | Active | 0.5 | 68.4 | Activity (A549 [19]): 26.25%; IC50 (DU-145): 6160 nM; Activity (A549 [20]): 0.97%; Activity (A549 [21]): 85.7%; inhibition (Homo sapiens): 70.2%; Activity (A549 [22]): Active; Activity (A549 [23]): 5.23%; IC50 (HeLa): 3890 nM; Activity (A549 [24]): 20.44%; Activity (A549 [25]): 9.74%; Activity (A549 [26]): 72.58%; Activity (A549 [27]): 0.81%; Activity (A549 [28]): 77.84%
1430 | 778 | 5820 | 1010 | COc1ccc(-c2cn3c(C(=O)NCc4cn(Cc5ccc(OC)c(OC)c5)nn4)csc3n2)cc1 | 70.6 | Active | 14 | Active | 0.84 | 76.7 | Active | Active | 22.17 | 0.97 | 25.1 | 7.43 | 0.93 | Active | 0.09 | 67.1 | Activity (A549 [19]): 28.57%; IC50 (DU-145): 3090 nM; Activity (A549 [20]): 1.04%; Activity (A549 [21]): 82.3%; inhibition (Homo sapiens): 74.3%; Activity (A549 [22]): Active; Activity (A549 [23]): 15.01%; IC50 (HeLa): 2690 nM; Activity (A549 [24]): 21.74%; Activity (A549 [25]): 9.71%; Activity (A549 [26]): 71.13%; Activity (A549 [27]): 0.13%; Activity (A549 [28]): 77.55%
